In ChEMBL document CHEMBL1148687, “Identification of a novel 4-aminomethylpiperidine class of M3 muscarinic receptor antagonists and structural insight into their M3 selectivity” (J Med Chem, 2006):

Assays:
Assay type in all cases: cell-based
[1] = target: T1, Muscarinic acetylcholine receptor M3 (Homo sapiens, UniProt P20309); test: Inhibition of [3H]NMS binding to human cloned M3 receptor expressed in CHO cells at 1 uM
Target sequence in this assay (P20309 whole entry, looked up): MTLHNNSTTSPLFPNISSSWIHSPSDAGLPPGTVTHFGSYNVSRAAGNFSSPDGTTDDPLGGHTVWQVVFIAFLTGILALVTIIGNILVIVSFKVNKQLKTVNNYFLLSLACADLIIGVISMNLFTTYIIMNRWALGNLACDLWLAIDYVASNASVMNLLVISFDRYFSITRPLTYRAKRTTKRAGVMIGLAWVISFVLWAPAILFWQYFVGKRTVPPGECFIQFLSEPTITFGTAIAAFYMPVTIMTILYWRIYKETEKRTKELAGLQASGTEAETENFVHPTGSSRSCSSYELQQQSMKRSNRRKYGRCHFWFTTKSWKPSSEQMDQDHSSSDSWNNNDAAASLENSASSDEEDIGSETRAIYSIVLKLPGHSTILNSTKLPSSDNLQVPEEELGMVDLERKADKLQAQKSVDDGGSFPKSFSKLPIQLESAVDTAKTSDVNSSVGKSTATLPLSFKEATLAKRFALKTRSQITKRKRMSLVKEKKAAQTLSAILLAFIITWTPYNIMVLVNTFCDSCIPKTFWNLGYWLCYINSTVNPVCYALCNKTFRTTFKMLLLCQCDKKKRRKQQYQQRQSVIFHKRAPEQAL

[2] = target: T1, Muscarinic acetylcholine receptor M3; test: Inhibition of [3H]NMS binding to human cloned M3 receptor expressed in CHO cells
Method in brief: (§1)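 Competition against specific [3H]-NMS binding on membranes of CHO cells expressing cloned human receptor subtypes. Assay buffer 50 mM Tris-HCl, 10 mM MgCl2, 1 mM EDTA, pH 7.4, highest final concentration 10 µM.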
Target sequence in this assay (P20309 whole entry): as the sequence (P20309 whole entry, looked up) above

[3] = target: T2, Muscarinic acetylcholine receptor M5 (Homo sapiens, UniProt P08912); test: Inhibition of [3H]NMS binding to human cloned M5 receptor expressed in CHO cells; method in brief: as §1
T2 sequence (P08912 whole entry): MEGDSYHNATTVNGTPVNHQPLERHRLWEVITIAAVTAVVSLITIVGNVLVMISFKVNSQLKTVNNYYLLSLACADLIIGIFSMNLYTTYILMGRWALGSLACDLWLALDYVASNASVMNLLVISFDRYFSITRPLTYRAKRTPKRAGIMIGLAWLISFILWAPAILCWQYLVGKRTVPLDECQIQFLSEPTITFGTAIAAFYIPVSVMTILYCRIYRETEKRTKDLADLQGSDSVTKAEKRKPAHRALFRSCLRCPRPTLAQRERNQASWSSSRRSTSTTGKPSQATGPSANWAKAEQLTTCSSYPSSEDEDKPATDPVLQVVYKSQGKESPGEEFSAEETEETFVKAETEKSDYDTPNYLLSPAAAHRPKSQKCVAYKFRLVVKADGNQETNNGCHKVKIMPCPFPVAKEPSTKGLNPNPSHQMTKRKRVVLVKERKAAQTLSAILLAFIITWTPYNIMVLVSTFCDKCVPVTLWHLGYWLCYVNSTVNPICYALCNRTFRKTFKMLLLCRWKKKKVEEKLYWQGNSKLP

[4] = target: T3, Muscarinic acetylcholine receptor M4 (Homo sapiens, UniProt P08173); test: Inhibition of [3H]NMS binding to human cloned M4 receptor expressed in CHO cells; method in brief: as §1
T3 sequence (P08173 whole entry): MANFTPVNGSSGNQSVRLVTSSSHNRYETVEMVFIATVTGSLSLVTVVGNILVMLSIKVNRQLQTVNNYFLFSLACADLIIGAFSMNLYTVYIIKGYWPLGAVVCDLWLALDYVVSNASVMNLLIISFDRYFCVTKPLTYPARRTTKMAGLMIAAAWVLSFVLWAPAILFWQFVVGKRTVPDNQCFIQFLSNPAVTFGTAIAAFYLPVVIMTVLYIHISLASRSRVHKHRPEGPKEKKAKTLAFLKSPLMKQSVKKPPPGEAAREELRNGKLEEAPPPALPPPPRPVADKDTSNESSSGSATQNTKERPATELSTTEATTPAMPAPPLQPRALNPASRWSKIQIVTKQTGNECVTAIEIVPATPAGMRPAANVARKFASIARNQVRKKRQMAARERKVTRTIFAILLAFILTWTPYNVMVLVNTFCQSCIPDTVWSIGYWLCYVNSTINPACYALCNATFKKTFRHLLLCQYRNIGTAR

[5] = target: T4, Muscarinic acetylcholine receptor M1 (Homo sapiens, UniProt P11229); test: Inhibition of [3H]NMS binding to human cloned M1 receptor expressed in CHO cells; method in brief: as §1
T4 sequence (P11229 whole entry): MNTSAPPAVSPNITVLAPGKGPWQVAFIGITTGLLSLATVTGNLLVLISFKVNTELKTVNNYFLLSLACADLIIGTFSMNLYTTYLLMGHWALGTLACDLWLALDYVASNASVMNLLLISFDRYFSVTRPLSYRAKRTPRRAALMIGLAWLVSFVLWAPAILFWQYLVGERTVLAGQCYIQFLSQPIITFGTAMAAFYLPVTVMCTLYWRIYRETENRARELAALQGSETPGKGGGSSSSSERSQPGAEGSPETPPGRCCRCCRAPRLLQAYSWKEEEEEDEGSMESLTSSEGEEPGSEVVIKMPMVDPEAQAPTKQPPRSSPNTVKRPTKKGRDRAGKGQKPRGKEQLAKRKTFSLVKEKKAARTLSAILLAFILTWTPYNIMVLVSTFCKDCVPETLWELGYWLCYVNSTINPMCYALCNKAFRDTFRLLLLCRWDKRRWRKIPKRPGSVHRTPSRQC

Compound	inhibition [1] [%]	Ki [2] [nM]	Ki [3] [nM]	Ki [4] [nM]	Ki [5] [nM]
Nc1ccccc1CNC(=O)[C@H]1CCCN1C(=O)[C@@H]1CCCN1C(=O)CC(c1ccccc1)(c1ccccc1)c1ccccc1 (stereo in doubt; 46)	10				
O=C(NCC1CCCCN1)[C@H]1CCCN1C(=O)[C@@H]1CCCN1C(=O)CC(c1ccccc1)(c1ccccc1)c1ccccc1 (some centres undefined)	28				
Nc1ccc(NC(=O)[C@H]2CCCN2C(=O)[C@@H]2CCCN2C(=O)CC(c2ccccc2)(c2ccccc2)c2ccccc2)cc1	8				
NC1CCC(NC(=O)[C@H]2CCCN2C(=O)[C@@H]2CCCN2C(=O)CC(c2ccccc2)(c2ccccc2)c2ccccc2)CC1 (some centres undefined)	-7				
O=C([C@H]1CCCN1C(=O)[C@@H]1CCCN1C(=O)CC(c1ccccc1)(c1ccccc1)c1ccccc1)N1CCNCC1	12				
N[C@H]1CCCC[C@@H]1NC(=O)[C@H]1CCCN1C(=O)[C@@H]1CCCN1C(=O)CC(c1ccccc1)(c1ccccc1)c1ccccc1	80	48			
O=C([C@H]1CCCN1C(=O)[C@@H]1CCCN1C(=O)CC(c1ccccc1)(c1ccccc1)c1ccccc1)N1CCCNCC1	-2				
NCC1CCCN(C(=O)[C@H]2CCCN2C(=O)[C@@H]2CCCN2C(=O)CC(c2ccccc2)(c2ccccc2)c2ccccc2)C1 (some centres undefined)	32				
Nc1cccc(NC(=O)[C@H]2CCCN2C(=O)[C@@H]2CCCN2C(=O)CC(c2ccccc2)(c2ccccc2)c2ccccc2)c1	0				
NCC1CCCCN1C(=O)[C@H]1CCCN1C(=O)[C@@H]1CCCN1C(=O)CC(c1ccccc1)(c1ccccc1)c1ccccc1 (some centres undefined)	5				
Nc1cccc(CNC(=O)[C@H]2CCCN2C(=O)[C@@H]2CCCN2C(=O)CC(c2ccccc2)(c2ccccc2)c2ccccc2)c1	6				
NC1CCCN(C(=O)[C@H]2CCCN2C(=O)[C@@H]2CCCN2C(=O)CC(c2ccccc2)(c2ccccc2)c2ccccc2)C1 (some centres undefined)	22				
O=C([C@H]1CCCN1C(=O)[C@@H]1CCCN1C(=O)CC(c1ccccc1)(c1ccccc1)c1ccccc1)N1CCC2NCCC21 (some centres undefined)	7				
NCCCNC(=O)[C@H]1CCCN1C(=O)[C@@H]1CCCN1C(=O)CC(c1ccccc1)(c1ccccc1)c1ccccc1	2				
Nc1ccccc1NC(=O)[C@H]1CCCN1C(=O)[C@@H]1CCCN1C(=O)CC(c1ccccc1)(c1ccccc1)c1ccccc1	11				
O=C([C@H]1CCCN1C(=O)[C@@H]1CCCN1C(=O)CC(c1ccccc1)(c1ccccc1)c1ccccc1)N1CCCNC1	12				
Nc1ccccc1CNC(=O)[C@H]1CCCN1C(=O)[C@@H]1CCCN1C(=O)CC(c1ccccc1)(c1ccccc1)c1ccccc1 (stereo in doubt; 45)	5				
O=C([C@H]1CCCN1C(=O)[C@@H]1CCCN1C(=O)CC(c1ccccc1)(c1ccccc1)c1ccccc1)N1CC2CNCC2C1 (some centres undefined)	7				
Nc1ccc(CNC(=O)[C@H]2CCCN2C(=O)[C@@H]2CCCN2C(=O)CC(c2ccccc2)(c2ccccc2)c2ccccc2)cc1	6				
NCc1ccc(NC(=O)[C@H]2CCCN2C(=O)[C@@H]2CCCN2C(=O)CC(c2ccccc2)(c2ccccc2)c2ccccc2)cc1	9				
N[C@@H]1CCCC[C@@H]1NC(=O)[C@H]1CCCN1C(=O)[C@@H]1CCCN1C(=O)CC(c1ccccc1)(c1ccccc1)c1ccccc1	40				
NCC1CCN(C(=O)[C@H]2CCCN2C(=O)[C@@H]2CCCN2C(=O)CC(c2ccccc2)(c2ccccc2)c2ccccc2)C1 (some centres undefined)	7				
NC1CCCC(NC(=O)[C@H]2CCCN2C(=O)[C@@H]2CCCN2C(=O)CC(c2ccccc2)(c2ccccc2)c2ccccc2)C1 (some centres undefined)	59	170			
NC1CCN(C(=O)[C@H]2CCCN2C(=O)[C@@H]2CCCN2C(=O)CC(c2ccccc2)(c2ccccc2)c2ccccc2)C1 (some centres undefined)	0				
NCc1cccc(NC(=O)[C@H]2CCCN2C(=O)[C@@H]2CCCN2C(=O)CC(c2ccccc2)(c2ccccc2)c2ccccc2)c1	12				
NCC1CCN(C(=O)[C@H]2CCCN2C(=O)[C@@H]2CCCN2C(=O)CC(c2ccccc2)(c2ccccc2)c2ccccc2)CC1	59	150			
NCCNC(=O)[C@H]1CCCN1C(=O)[C@@H]1CCCN1C(=O)CC(c1ccccc1)(c1ccccc1)c1ccccc1	-4				

Now from value to molecule:

inhibition [1] [%]	Ki [2] [nM]	Ki [3] [nM]	Ki [4] [nM]	Ki [5] [nM]	Compound
88	29				O=C(NCCC1CCNCC1)[C@H]1CCCN1C(=O)[C@@H]1CCCN1C(=O)CC(c1ccccc1)(c1ccccc1)c1ccccc1
82	49				O=C(NCC1CCNCC1)[C@H]1CCCN1C(=O)[C@@H]1CCCN1C(=O)CC(c1ccccc1)(c1ccccc1)c1ccccc1
	2.4	> 5400	180	800	CC(C)NC(=O)[C@H]1CCCN1C(=O)[C@@H]1C[C@@H](O)CN1C(=O)CC(c1ccc(F)cc1)(c1ccc(F)cc1)c1ccc(F)cc1
	2.8	> 5100	150	2000	O=C(NCCC1CCNCC1)[C@H]1CCCN1C(=O)[C@@H]1C[C@@H](O)CN1C(=O)CC(c1ccccc1)(c1ccccc1)c1ccccc1
	0.48	1700	29	300	O=C(NCCC1CCNCC1)[C@H]1CCCN1C(=O)[C@@H]1C[C@@H](O)CN1C(=O)CC(c1ccc(F)cc1)(c1ccc(F)cc1)c1ccc(F)cc1
	0.51	3200	48	210	O=C(NCC1CCN(C2CCCC2)CC1)[C@H]1CCCN1C(=O)[C@@H]1C[C@@H](O)CN1C(=O)CC(c1ccc(F)cc1)(c1ccc(F)cc1)c1ccc(F)cc1
	1.2	950	24	260	O=C(NCCC1CCNCC1)[C@H]1CCCN1C(=O)[C@@H]1C[C@@H](O)CN1C(=O)CC(c1ccc(Cl)cc1)(c1ccc(Cl)cc1)c1ccc(Cl)cc1
	0.19	940	11	71	O=C(NCC1CCN(CC2CCCC2)CC1)[C@H]1CCCN1C(=O)[C@@H]1C[C@@H](O)CN1C(=O)CC(c1ccc(F)cc1)(c1ccc(F)cc1)c1ccc(F)cc1
	0.51	1600	41	270	CN1CCC(CNC(=O)[C@H]2CCCN2C(=O)[C@@H]2C[C@@H](O)CN2C(=O)CC(c2ccc(F)cc2)(c2ccc(F)cc2)c2ccc(F)cc2)CC1
	0.39	2500	53	93	O=C(NCC1CCNCC1)[C@H]1CCCN1C(=O)[C@@H]1C[C@@H](O)CN1C(=O)CC(c1ccc(Cl)cc1)(c1ccc(Cl)cc1)c1ccc(Cl)cc1
	0.53	3100	31	220	O=C(NCC1CCN(CC2CCC2)CC1)[C@H]1CCCN1C(=O)[C@@H]1C[C@@H](O)CN1C(=O)CC(c1ccc(F)cc1)(c1ccc(F)cc1)c1ccc(F)cc1
	0.39	1700	39	300	O=C(NC[C@@H]1CCCNC1)[C@H]1CCCN1C(=O)[C@@H]1C[C@@H](O)CN1C(=O)CC(c1ccc(F)cc1)(c1ccc(F)cc1)c1ccc(F)cc1
33					O=C(NCC1CCNC1)[C@H]1CCCN1C(=O)[C@@H]1CCCN1C(=O)CC(c1ccccc1)(c1ccccc1)c1ccccc1 (some centres undefined)
91	23				O=C(NC[C@@H]1CCCNC1)[C@H]1CCCN1C(=O)[C@@H]1CCCN1C(=O)CC(c1ccccc1)(c1ccccc1)c1ccccc1
4					O=C(NC1CCNCC1)[C@H]1CCCN1C(=O)[C@@H]1CCCN1C(=O)CC(c1ccccc1)(c1ccccc1)c1ccccc1
-4					O=C(NC1CCNC1)[C@H]1CCCN1C(=O)[C@@H]1CCCN1C(=O)CC(c1ccccc1)(c1ccccc1)c1ccccc1 (some centres undefined)
